Bioassay records (PubChem)
m5-HT2A agonist: agonists of mouse serotonin 5-HT2A receptor (HTR2A) | P35363 | CHO-K1 mHTR2A beta-arrestin complementation, luminescence; percent of 30 µM serotonin response | activation, % at 7.6 µM | 0.66% of 360,000 active | AID 624169;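 active = activation above a run cutoff, the mean activation of all tested compounds plus 3 SD, cut at about 14% in these data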;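 note: 0% = plate median of compound wells and 100% = 30 µM serotonin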
Target sequence (P35363 whole entry, looked up): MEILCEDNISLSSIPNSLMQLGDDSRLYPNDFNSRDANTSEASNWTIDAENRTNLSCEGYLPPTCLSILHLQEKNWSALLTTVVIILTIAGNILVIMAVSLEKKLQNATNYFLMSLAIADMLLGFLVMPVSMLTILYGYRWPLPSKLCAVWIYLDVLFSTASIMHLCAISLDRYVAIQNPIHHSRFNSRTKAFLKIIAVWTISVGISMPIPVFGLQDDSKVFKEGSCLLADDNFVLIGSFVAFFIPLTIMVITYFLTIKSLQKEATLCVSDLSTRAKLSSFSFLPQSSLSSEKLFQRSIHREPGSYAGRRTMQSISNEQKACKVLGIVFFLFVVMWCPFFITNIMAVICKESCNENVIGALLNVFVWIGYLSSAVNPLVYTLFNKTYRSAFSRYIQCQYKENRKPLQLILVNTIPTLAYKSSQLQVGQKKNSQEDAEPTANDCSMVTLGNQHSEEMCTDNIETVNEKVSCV
T cell modulator: T cell immune modulators affecting CD8 T cell-vesicle binding; response (vesicle binding), % at 7 µM; 0.068% of 330,000 active; 2C CD8+ T cell-vesicle binding, flow cytometry; active compounds read low;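 active = response, share of CD8 T cells binding vesicles, and their 90th percentile fluorescence all below set limits, cut at about 80% in these data, passing the limit was not always enough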;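 note: values below 100% mean blocked vesicle binding to the CD8+ T cells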
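Read-out – percent CD8+ FL2 mean versus row control · System – murine 2C transgenic CD8+ T lymphocytes · Times – 1.5 h cell–vesicle binding at 37 °C, then 20 min icy labelling · Control set – naked vesicles low, QL9 vesicles with vehicle high · Detection – cytometric PE anti-B7-1 and Alexa647 anti-CD8 signals after 1% paraformaldehyde fixation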
PP5 primary: inhibitors of human protein phosphatase 5 (PP5); P53041; purified PP5c, OMFP substrate fluorescence; inhibition, % at 6.7 µM; 0.18% of 320,000 active; AID 1987;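 active = inhibition above the campaign's mean inhibition across all tested compounds plus 3 SD, cut at about 9.5% in these data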;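 note: 0% = DMSO only and 100% = 100 µM cantharidin control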
GASC-1 inh: human JMJD2C demethylase inhibition. 0.069% of 330,000 active. GST-JMJD2C(1-420) H3K9me3 demethylation, DELFIA europium. inhibition, % at 2.35 µM. AID 2099. Q9H3R0;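 active = more than half of a compound's replicate wells show inhibition beyond 50%, single wells judged on their own value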;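 note: signal counts dimethyl H3K9 product captured on neutravidin plate; 0% = median of DMSO wells and 100% = 0.3 times that DMSO median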
PP1 inh: PP1-alpha (human) inhibition in PP5 counter-screen; P62136; purified PP1alpha, OMFP fluorescence; inhibition, % at 6.7 µM; AID 2235; 0.9% of 320,000 active;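 active = inhibition above the mean inhibition of all tested compounds plus 3 SD, computed separately for each screening campaign, cut at about 15% in these data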
MOR ag counter: activates human mu opioid receptor in HTR2A counterscreen. U2OS OPRM1 beta-arrestin PathHunter, luminescence; DMSO 0%, DAMGO 9.3 µM 100%. shares compounds with m5-HT2A agonist. 5.3% of 2,300 active. activation, % at 9.3 µM;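 active = mean activation above the mean of DMSO-only wells plus 3 SD, cut at about 0.5% in these data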
HTR2A ag conf: mouse HTR2A agonism confirmed. AID 624381. 19% of 2,300 active. shares compounds with m5-HT2A agonist. CHO-K1 PathHunter beta-arrestin recruitment, luminescence; DMSO 0%, 30 µM serotonin 100%. activation, % at 7.6 µM;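 active = mean activation across triplicates above the hit threshold derived in the original primary screen, cut at about 15% in these data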
* = called active by the depositor. Hits are enriched below; roughly 1.7% of the tested compounds scored in any of these assays.

Screening CCc1noc(C)c1C(=O)Nc1nc(-c2ccccc2)c(C(C)=O)s1 returned m5-HT2A agonist 35.0*, T cell modulator 449.5, PP5 primary -1.3, GASC-1 inh 2.2, PP1 inh -3.7, MOR ag counter -0.6 and HTR2A ag conf 8.6.
Screening COC(=O)c1ccc(COc2ccc(-c3nnn(CC(=O)NC(C)(C)C)n3)cc2)cc1 returned m5-HT2A agonist 0.9, T cell modulator 0.0, PP5 primary 0.1, GASC-1 inh 2.2 and PP1 inh -1.4.
Screening COc1ccccc1N(C)S(=O)(=O)c1ccc(C(=O)Nc2nc(C)c(C(C)=O)s2)cc1 returned m5-HT2A agonist 17.9*, T cell modulator 218.4, PP5 primary 0.5, PP1 inh 4.7, MOR ag counter -0.2 and HTR2A ag conf -2.5.
O=Cc1ccc(OC(=O)c2cccnc2)cc1 was read as m5-HT2A agonist 15.4*, T cell modulator 259.1, PP5 primary -2.0, GASC-1 inh -0.7, PP1 inh -2.1, MOR ag counter -0.5 and HTR2A ag conf -5.5.
For COc1ccc(CCCNC(=O)C2Cc3c(-c4cccc(NC(C)=O)c4)ccnc3O2)cc1 (configuration not stated) the results were m5-HT2A agonist 8.1.
`CCOc1ccc(C(=O)Nc2c3c(nn2-c2cccc(C)c2C)CS(=O)C3)cc1` (configuration not stated) gave m5-HT2A agonist 17.2*, T cell modulator 668.9, PP5 primary 1.9, GASC-1 inh 0.0, PP1 inh -2.9, MOR ag counter -0.3 and HTR2A ag conf 2.2.
`O=C(Cc1ccccc1)NCC(=O)N/N=C/c1ccc([N+](=O)[O-])s1` gave m5-HT2A agonist 18.5*, T cell modulator 168.5, PP5 primary 1.4, GASC-1 inh 26.1, PP1 inh -1.3, MOR ag counter -0.1 and HTR2A ag conf -0.7.
Cc1ccc(SCCNC(=O)C(C)C)cc1 was read as m5-HT2A agonist 16.4*, T cell modulator 414.2, PP5 primary -0.2, GASC-1 inh 1.2, PP1 inh -5.9, MOR ag counter -0.6 and HTR2A ag conf -5.2.
For O=C1Nc2ccccc2-n2nnnc2C1N1CCN(C(=O)c2ccco2)CC1 (configuration not stated) the results were m5-HT2A agonist 20.1*, MOR ag counter -0.7 and HTR2A ag conf -5.5.
`COc1ccccc1N(C)S(=O)(=O)c1ccc(C(=O)Nc2ncc(C)s2)cc1` gave m5-HT2A agonist -17.1, T cell modulator 497.7, PP5 primary 2.7, GASC-1 inh -4.9 and PP1 inh 0.8.
For COc1ccc(/C=N\NC(=O)c2ccccc2F)cc1COc1ccc(F)cc1F the results were m5-HT2A agonist -1.6, T cell modulator 217.2, PP5 primary 3.4, GASC-1 inh -0.9 and PP1 inh 4.9.
`Cc1cnc(NC(=O)CSc2nc3ccccc3s2)s1` gave m5-HT2A agonist -1.4, T cell modulator 335.0, PP5 primary 2.9, GASC-1 inh -7.2 and PP1 inh 1.5.
CC(C)COc1ccc(C(=O)NNC(=O)c2ccc(=O)[nH]c2)cc1 was read as m5-HT2A agonist -4.3, T cell modulator 234.8, PP5 primary 4.3, GASC-1 inh -7.2 and PP1 inh 1.9.
For Cc1ccccc1-n1c(=O)cc(N2CCN(C(=O)c3ccco3)CC2)[nH]c1=O the results were m5-HT2A agonist 24.2*, T cell modulator 629.4, PP5 primary 1.8, GASC-1 inh -3.8, PP1 inh -0.3, MOR ag counter -0.5 and HTR2A ag conf -2.2.
For Cc1noc(C)c1S(=O)(=O)Nc1ccc2c(c1)C(=O)N([C@H](C)CO)C[C@H](C)[C@@H](CN(C)C(=O)NC1CCCCC1)O2 the results were m5-HT2A agonist 14.9*, T cell modulator 714.2, GASC-1 inh 8.9, MOR ag counter -0.6 and HTR2A ag conf -1.3.
For CC(C)(C)OC(=O)NCCCCCc1nnc(SCc2c(F)cccc2Cl)o1 the results were m5-HT2A agonist -2.7, T cell modulator 210.4, PP5 primary 4.9, GASC-1 inh -6.8 and PP1 inh 5.6.
For O=C(OCc1ccccc1)N1CCCC2CC1c1ccccc12 (configuration not stated) the results were m5-HT2A agonist -4.7.
Screening COC(=O)CCN(c1ccccc1)S(=O)(=O)c1cc(-c2cc(C)no2)ccc1OC returned m5-HT2A agonist 5.0, T cell modulator 436.4, PP5 primary -4.9, GASC-1 inh 0.8 and PP1 inh -4.6.
For CC(C)(C)OC(=O)NCCc1nnc(SCc2c(Cl)cccc2Cl)o1 the results were m5-HT2A agonist 15.2*, T cell modulator 478.8, PP5 primary 1.2, GASC-1 inh -4.6, PP1 inh -5.0, MOR ag counter 0.3 and HTR2A ag conf 2.9.
For CCCn1nc(C(=O)Nc2nc(-c3ccccn3)cs2)c2ccccc2c1=O the results were m5-HT2A agonist 22.9*, T cell modulator 291.0, PP5 primary 2.8, GASC-1 inh 7.6, PP1 inh 10.5, MOR ag counter -0.3 and HTR2A ag conf -4.7.
COc1ccc2c(c1)C(O)C(CO)C(C(=O)O)C2 (configuration not stated) was read as m5-HT2A agonist 15.8*, MOR ag counter -0.7 and HTR2A ag conf -3.3.
For Cc1ccc(C)c2[nH]c(=O)c(CCNC(=O)c3ccco3)cc12 the results were m5-HT2A agonist 18.6*, T cell modulator 210.3, PP5 primary 2.9, GASC-1 inh 8.3, PP1 inh -2.6, MOR ag counter -0.2 and HTR2A ag conf 2.4.
For Cc1nnc2ccc(-c3ccc(NS(=O)(=O)c4ccc(F)cc4F)cc3)nn12 the results were m5-HT2A agonist -1.0, T cell modulator 427.8, PP5 primary -3.8, GASC-1 inh -11.7 and PP1 inh -5.1.
COc1ccc(CCC(=O)OCC(=O)c2c(N)n(CC(C)C)c(=O)n(C)c2=O)cc1 was read as m5-HT2A agonist 17.2*, T cell modulator 573.2, PP5 primary 3.1, GASC-1 inh -35.7, PP1 inh -0.3, MOR ag counter -0.5 and HTR2A ag conf -1.3.
Screening Cc1ccccc1NC(=S)NCc1ccc2c(c1)cc(C)n2C returned m5-HT2A agonist 19.9*, T cell modulator 313.1, PP5 primary 4.4, GASC-1 inh -7.5, PP1 inh 2.9, MOR ag counter -0.6 and HTR2A ag conf 0.6.
For CC1(C)CC(=O)C=C(c2ccc3[nH]ccc3c2)C1 the results were m5-HT2A agonist -2.5, T cell modulator 419.6, PP5 primary -0.4, GASC-1 inh -3.4 and PP1 inh -2.3.
